Measured values from ChEMBL document CHEMBL4152262, “Design, synthesis and evaluation of novel multi-target-directed ligands for treatment of Alzheimer's disease based on coumarin and lipoic acid scaffolds” (Eur J Med Chem, 2018).

Key:
[1] = target: Amyloid-beta precursor protein (Homo sapiens) (UniProt P05067); experiment: Inhibition of amyloid beta (1 to 42) (unknown origin) self-induced aggregation at 100 uM incubated for 48 hrs by thioflavin-T fluorescence assay relative to control
[2] = tested on: PC-12; experiment: Inhibition of H2O2-induced ROS generation in rat PC12 cells assessed as intracellular ROS level at 5 uM preincubated for 6 hrs followed by H2O2 addition measured after 18 hrs by DCFH-DA staining based fluorimetric method relative to control; format: functional; design: scale not given: the % may be the effect or the level left
Procedure, shortened: (§1)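 PC12 cells at 1×10^4/well in RPMI with 10% FBS and penicillin/streptomycin, 24 h at 37 °C, 5% CO2. Test samples (1, 5, 10, 50 µM; ≤0.5% DMSO) for 6 h, PBS wash, then H2O2 150 µM for 18 h. Loaded with 10 µM DCFH-DA for 30 min at 37 °C in the dark, washed twice. DCF fluorescence read at ex 485/em 528 nm as % of untreated control. Three independent experiments, mean ± SEM.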

[3] = tested on: PC-12; experiment: Inhibition of H2O2-induced ROS generation in rat PC12 cells assessed as intracellular ROS level at 1 uM preincubated for 6 hrs followed by H2O2 addition measured after 18 hrs by DCFH-DA staining based fluorimetric method relative to control; format: functional; design: scale not given: the % may be the effect or the level left; procedure, shortened: as §1
[4] = tested on: PC-12; experiment: Inhibition of H2O2-induced ROS generation in rat PC12 cells assessed as intracellular ROS level at 10 uM preincubated for 6 hrs followed by H2O2 addition measured after 18 hrs by DCFH-DA staining based fluorimetric method relative to control; format: functional; design: scale not given: the % may be the effect or the level left; procedure, shortened: as §1
[5] = tested on: PC-12; experiment: Inhibition of H2O2-induced ROS generation in rat PC12 cells assessed as intracellular ROS level at 50 uM preincubated for 6 hrs followed by H2O2 addition measured after 18 hrs by DCFH-DA staining based fluorimetric method relative to control; format: functional; design: scale not given: the % may be the effect or the level left; procedure, shortened: as §1
[6] = target: Cholinesterase (Equus caballus, UniProt P81908); experiment: Inhibition of equine serum BuChE using butyrylthiocholine iodide as substrate pretreated for 5 mins followed by substrate addition by Ellman's method
Chain of Cholinesterase (P81908 whole entry): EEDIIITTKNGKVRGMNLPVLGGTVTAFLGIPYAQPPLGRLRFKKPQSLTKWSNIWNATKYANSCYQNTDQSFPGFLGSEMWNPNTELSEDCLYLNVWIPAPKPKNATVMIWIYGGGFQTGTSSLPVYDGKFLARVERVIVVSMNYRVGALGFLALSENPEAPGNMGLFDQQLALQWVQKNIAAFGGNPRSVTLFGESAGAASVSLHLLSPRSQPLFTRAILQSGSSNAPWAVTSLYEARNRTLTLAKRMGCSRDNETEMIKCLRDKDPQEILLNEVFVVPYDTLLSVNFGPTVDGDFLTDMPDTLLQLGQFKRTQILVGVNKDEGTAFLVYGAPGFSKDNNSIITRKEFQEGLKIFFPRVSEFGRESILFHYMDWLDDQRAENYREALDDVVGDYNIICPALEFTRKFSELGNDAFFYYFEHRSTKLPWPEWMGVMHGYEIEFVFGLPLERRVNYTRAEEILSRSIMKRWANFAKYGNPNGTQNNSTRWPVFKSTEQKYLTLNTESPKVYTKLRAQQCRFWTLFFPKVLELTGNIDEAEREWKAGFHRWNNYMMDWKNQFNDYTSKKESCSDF
Procedure, shortened: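 Ellman assay with horse serum BuChE (5 IU/mL) in 0.1 M phosphate buffer pH 8.0 with DTNB. Compound was preincubated with enzyme 5 min, then butyrylthiocholine iodide was added. Absorbance read at 412 nm. IC50 from a log concentration vs % inhibition curve; triplicate runs.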

[7] = Inhibition of soybean 15-LOX assessed as reduction in conversion of linoleic acid to 13-hydroperoxylinoleic acid by spectrophotometric method; design: species or system Glycine max
Procedure, shortened: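 Soybean lipoxygenase type 1-B (final 167 U/mL) with compound (DMSO stock diluted in 0.1 M phosphate buffer pH 8) and linoleic acid (134 mM in ethanol) at room temperature. Formation of 13-hydroperoxylinoleic acid followed spectrophotometrically at 234 nm.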

[8] = tested on: PC-12; experiment: Neuroprotection against H2O2-induced cell death in rat PC12 cells assessed as cell viability at 20 uM preincubated for 3 hrs followed by H2O2 stimulation measured after 2 hrs by MTT assay (reference value: 25.2 to 41.8%); format: functional; details: read-out: Activity
[9] = tested on: PC-12; experiment: Neuroprotection against H2O2-induced cell death in rat PC12 cells assessed as cell viability at 10 uM preincubated for 3 hrs followed by H2O2 stimulation measured after 2 hrs by MTT assay (reference value: 25.2 to 41.8%); format: functional; details: read-out: Activity
[10] = tested on: PC-12; experiment: Neuroprotection against H2O2-induced cell death in rat PC12 cells assessed as cell viability at 0.1 uM preincubated for 3 hrs followed by H2O2 stimulation measured after 2 hrs by MTT assay (reference value: 25.2 to 41.8%); format: functional; details: read-out: Activity
[11] = target: Acetylcholinesterase (Electrophorus electricus, UniProt O42275); experiment: Inhibition of electric eel AChE using acetylthiocholine iodide as substrate pretreated for 5 mins followed by substrate addition by Ellman's method
Chain of Acetylcholinesterase (O42275 whole entry): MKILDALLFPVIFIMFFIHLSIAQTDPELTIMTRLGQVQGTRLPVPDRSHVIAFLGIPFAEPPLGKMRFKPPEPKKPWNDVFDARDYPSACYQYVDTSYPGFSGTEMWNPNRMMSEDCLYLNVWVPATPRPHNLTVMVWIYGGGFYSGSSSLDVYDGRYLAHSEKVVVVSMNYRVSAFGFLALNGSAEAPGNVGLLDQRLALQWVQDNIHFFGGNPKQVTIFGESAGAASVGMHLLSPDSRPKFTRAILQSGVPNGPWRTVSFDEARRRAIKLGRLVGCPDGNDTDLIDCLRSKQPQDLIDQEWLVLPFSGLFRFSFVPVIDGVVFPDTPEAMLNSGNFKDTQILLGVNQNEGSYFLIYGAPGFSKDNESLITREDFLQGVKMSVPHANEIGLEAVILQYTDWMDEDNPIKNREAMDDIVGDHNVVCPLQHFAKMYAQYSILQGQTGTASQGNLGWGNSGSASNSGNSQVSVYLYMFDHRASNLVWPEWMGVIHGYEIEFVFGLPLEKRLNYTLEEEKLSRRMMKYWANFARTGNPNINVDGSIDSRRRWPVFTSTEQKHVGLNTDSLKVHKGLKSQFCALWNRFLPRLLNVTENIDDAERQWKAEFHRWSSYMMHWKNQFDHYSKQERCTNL

[12] = tested on: PC-12; experiment: Neuroprotection against H2O2-induced cell death in rat PC12 cells assessed as cell viability at 50 uM preincubated for 3 hrs followed by H2O2 stimulation measured after 2 hrs by MTT assay (reference value: 25.2 to 41.8%); format: functional; details: read-out: Activity
[13] = tested on: PC-12; experiment: Neuroprotection against H2O2-induced cell death in rat PC12 cells assessed as cell viability at 1 uM preincubated for 3 hrs followed by H2O2 stimulation measured after 2 hrs by MTT assay (reference value: 25.2 to 41.8%); format: functional; details: read-out: Activity
[14] = tested on: PC-12; experiment: Neuroprotection against H2O2-induced cell death in rat PC12 cells assessed as cell viability at 5 uM preincubated for 3 hrs followed by H2O2 stimulation measured after 2 hrs by MTT assay (reference value: 25.2 to 41.8%); format: functional; details: read-out: Activity
[15] = tested on: PC-12; experiment: Neuroprotection against H2O2-induced cell death in rat PC12 cells assessed as increase in cell viability preincubated for 3 hrs followed by H2O2 stimulation measured after 2 hrs by MTT assay; format: functional, cell-based

Chain of Amyloid-beta precursor protein (Homo sapiens) (P05067 whole entry): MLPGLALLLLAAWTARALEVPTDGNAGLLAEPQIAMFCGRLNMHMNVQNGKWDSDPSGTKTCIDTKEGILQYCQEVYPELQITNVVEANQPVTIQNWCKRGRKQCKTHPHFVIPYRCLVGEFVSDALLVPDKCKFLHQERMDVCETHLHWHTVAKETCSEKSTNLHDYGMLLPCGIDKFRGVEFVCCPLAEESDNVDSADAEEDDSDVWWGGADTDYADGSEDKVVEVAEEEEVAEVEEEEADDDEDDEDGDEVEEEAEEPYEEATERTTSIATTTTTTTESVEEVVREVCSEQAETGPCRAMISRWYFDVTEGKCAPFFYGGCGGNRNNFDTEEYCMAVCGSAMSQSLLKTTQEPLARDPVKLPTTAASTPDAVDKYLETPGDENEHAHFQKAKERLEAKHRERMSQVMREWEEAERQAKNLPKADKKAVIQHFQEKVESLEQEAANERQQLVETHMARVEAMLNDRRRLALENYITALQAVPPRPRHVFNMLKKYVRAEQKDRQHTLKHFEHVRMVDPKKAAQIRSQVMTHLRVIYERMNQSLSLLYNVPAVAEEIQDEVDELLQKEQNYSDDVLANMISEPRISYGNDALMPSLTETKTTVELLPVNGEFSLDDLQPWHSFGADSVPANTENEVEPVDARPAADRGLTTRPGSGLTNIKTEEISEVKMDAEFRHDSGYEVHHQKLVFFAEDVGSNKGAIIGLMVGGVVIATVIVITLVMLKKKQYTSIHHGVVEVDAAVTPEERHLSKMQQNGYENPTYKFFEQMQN

Structure (SMILES) | inhibition [1] [%] | Activity [2] [%] | Activity [3] [%] | Activity [4] [%] | Activity [5] [%] | IC50 [6] [µM] | IC50 [7] [µM] | viability at 20 µM [8] [%] | viability at 10 µM [9] [%] | viability at 0.1 µM [10] [%] | IC50 [11] [µM] | viability at 50 µM [12] [%] | viability at 1 µM [13] [%] | viability at 5 µM [14] [%] | Activity [15]
CO[C@H]1/C=C/O[C@@]2(C)Oc3c(C)c(O)c4c(O)c(c(/C=N/N5CCN(C)CC5)c(O)c4c3C2=O)NC(=O)/C(C)=C\C=C\[C@H](C)[C@H](O)[C@@H](C)[C@@H](O)[C@@H](C)[C@H](OC(C)=O)[C@@H]1C | 27.5 | – | – | – | – | – | – | – | – | – | – | – | – | – | –
O=C(O)CCCCC1CCSS1 (stereo not drawn) [LIPOIC ACID, ALPHA] | – | 110.65 | 138.77 | 105.72 | 55.9 | – | – | – | – | – | – | – | – | – | –
O=C(CCCCC1CCSS1)NCc1cn(CCCCCOc2ccc3ccc(=O)oc3c2)nn1 (stereo not given) | – | – | – | – | – | > 100 | > 100 | 78.5 | 71.3 | 46.3 | 70.6 | 84.9 | 57.2 | 64.5 | Dose-dependent effect
COc1ccc(-c2cc3ccc(OCCCCn4cc(CNC(=O)CCCCC5CCSS5)nn4)cc3oc2=O)cc1OC (stereo not given) | – | – | – | – | – | > 100 | > 100 | 68.4 | 64 | 40.7 | > 100 | 71.9 | 53 | 57.2 | Dose-dependent effect
O=C(CCCCC1CCSS1)NCc1cn(CCCCCOc2ccc3cc(-c4ccc(Cl)c(Cl)c4)c(=O)oc3c2)nn1 (stereo not given) | – | – | – | – | – | 7.8 | > 100 | 65.5 | 59.4 | 39.7 | > 100 | 66.2 | 50.6 | 54.8 | Dose-dependent effect
O=C(CCCCC1CCSS1)NCc1cn(CCCOc2ccc3cc(-c4ccc(Br)cc4)c(=O)oc3c2)nn1 (stereo not given) | – | – | – | – | – | > 100 | > 100 | 69.1 | 63.3 | 39.5 | 46.5 | 74.7 | 42.8 | 57.3 | Dose-dependent effect
O=C(CCCCC1CCSS1)NCc1cn(CCCOc2ccc3ccc(=O)oc3c2)nn1 (stereo not given) | – | – | – | – | – | > 100 | > 100 | 42.2 | 40 | 37.8 | 66.7 | 43.5 | 37.2 | 39.2 | Dose-dependent effect
O=C(CCCCC1CCSS1)NCc1cn(CCCCOc2ccc3cc(-c4ccc(Cl)c(Cl)c4)c(=O)oc3c2)nn1 (stereo not given) | – | – | – | – | – | 10.3 | > 100 | 62.9 | 58.9 | 39.6 | > 100 | 69.5 | 49.3 | 53.2 | Dose-dependent effect
CCOC(=O)c1cc2ccc(OCCCn3cc(CNC(=O)CCCCC4CCSS4)nn3)cc2oc1=O (stereo not given) | – | – | – | – | – | > 100 | > 100 | 42.1 | 36.1 | 28 | 55 | 49.2 | 28.3 | 32.4 | Dose-dependent effect
Cc1cc(=O)oc2cc(OCCCCCn3cc(CNC(=O)CCCCC4CCSS4)nn3)ccc12 (stereo not given) | – | – | – | – | – | > 100 | > 100 | 70.3 | 66.3 | 45.6 | > 100 | 73.7 | 56.5 | 61 | Dose-dependent effect
COc1ccc(-c2cc3ccc(OCCCn4cc(CNC(=O)CCCCC5CCSS5)nn4)cc3oc2=O)cc1 (stereo not given) | – | – | – | – | – | > 100 | > 100 | 62 | 57.6 | 42 | 40.2 | 65.7 | 47.4 | 52.8 | Dose-dependent effect
O=C(CCCCC1CCSS1)NCc1cn(CCCCCOc2ccc3cc(-c4ccc(Br)cc4)c(=O)oc3c2)nn1 (stereo not given) | – | – | – | – | – | > 100 | > 100 | 52.3 | 48.4 | 41.8 | > 100 | 53.6 | 43.7 | 45.7 | Dose-dependent effect
O=C(CCCCC1CCSS1)NCc1cn(CCCOc2ccc3cc(-c4ccc(Cl)cc4)c(=O)oc3c2)nn1 (stereo not given) | – | – | – | – | – | > 100 | > 100 | 75.6 | 67.8 | 40.9 | > 100 | 79.4 | 49.3 | 60.6 | Dose-dependent effect
COc1ccc(-c2cc3ccc(OCCCCCn4cc(CNC(=O)CCCCC5CCSS5)nn4)cc3oc2=O)cc1OC (stereo not given) | – | – | – | – | – | > 100 | > 100 | 51.9 | 50.5 | 38.5 | > 100 | 55 | 42.2 | 46.9 | Dose-dependent effect
